Activation and EC50 data for 25 compounds are collected here from PubChem BioAssay AID624401 (The Scripps Research Institute Molecular Screening Center, 2012).

Structures are written as SMILES. Calls of active or inactive are those of the source.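 How the source made its calls: active means activation of 20% or more; inactive means activation below 20%, including negative responses.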

In the assay the target is Aryl hydrocarbon receptor (Homo sapiens) (UniProt P35869). Description: AhR reporter activation, late-stage follow-up, counter-screen for AHR activator project, luminescence, HG2L7.5c1 cells, set 2 (AID 624401). The conditions noted are these: HG2L7.5c1 HepG2 DRE-luciferase reporter, 24 h; for activation: at 10 µM, stronger effect = higher value. In short, it runs like this: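 Test system – HG2L7.5c1 cells, HepG2 stably expressing DRE-driven firefly luciferase reporter · Timing – compound exposure of cells for 24 h at 37 °C · Technique – luciferase luminescence measured in lysed cells · Evaluation – percent activation relative to maximal TCDD-induced signal, EC50 by four-parameter Hill fit · Replication – triplicate wells per compound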
For orientation: Counterscreens check selectivity or assay interference.

As usually defined, the EC50 is the concentration at which the effect is half-maximal.

Chain of Aryl hydrocarbon receptor (Homo sapiens) (P35869 whole entry, looked up): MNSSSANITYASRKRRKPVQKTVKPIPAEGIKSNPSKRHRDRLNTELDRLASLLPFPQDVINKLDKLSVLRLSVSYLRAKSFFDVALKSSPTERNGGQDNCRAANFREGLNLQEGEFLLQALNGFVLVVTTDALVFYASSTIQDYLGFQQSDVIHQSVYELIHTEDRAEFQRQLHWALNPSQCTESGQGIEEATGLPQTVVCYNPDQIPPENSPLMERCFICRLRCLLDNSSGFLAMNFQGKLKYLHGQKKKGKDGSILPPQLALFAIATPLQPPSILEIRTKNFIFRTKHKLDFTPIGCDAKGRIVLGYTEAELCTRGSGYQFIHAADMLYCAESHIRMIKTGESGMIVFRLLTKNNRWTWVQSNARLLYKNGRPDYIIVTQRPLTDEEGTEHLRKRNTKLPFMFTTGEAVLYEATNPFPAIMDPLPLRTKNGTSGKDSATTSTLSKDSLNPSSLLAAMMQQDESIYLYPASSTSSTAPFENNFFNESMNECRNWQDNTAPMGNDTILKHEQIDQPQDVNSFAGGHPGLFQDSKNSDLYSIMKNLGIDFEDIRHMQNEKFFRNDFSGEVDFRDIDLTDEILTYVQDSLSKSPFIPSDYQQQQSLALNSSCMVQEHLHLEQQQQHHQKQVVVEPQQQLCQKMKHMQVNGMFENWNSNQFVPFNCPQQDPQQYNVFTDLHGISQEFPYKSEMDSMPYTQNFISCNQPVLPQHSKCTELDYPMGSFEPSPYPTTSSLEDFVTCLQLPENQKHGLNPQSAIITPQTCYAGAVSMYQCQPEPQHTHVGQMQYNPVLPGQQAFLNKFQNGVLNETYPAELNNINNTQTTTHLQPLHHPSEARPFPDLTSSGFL

On to `COc1ccc(Nc2cc(Cl)nc(N)n2)cc1OC`, for which the activation entry was “inactive”.
Take `Cc1ccc(-c2cc(-c3ccc(F)cc3)n[nH]2)c(O)c1`: the EC50 was 250 nM.
`Nc1nc(Cl)cc(Nc2ccccc2F)n1`: the activation entry is “inactive”.
Same read-out and setting: the figure for `CCOc1ccccc1NC(=O)c1ccc(C(=O)Nc2ccccc2OCC)nc1` is 48.4%; for `Cc1csc(SCC(=O)Nc2ccccn2)n1` it is “inactive”.
The same measure, in the same setting: the entry for `O=C(CSc1nc2ccccc2s1)Nc1ccc(Cl)cn1` is “inactive”; for `Cc1cccc(C)c1NC(=O)c1ccc(C(=O)Nc2c(C)cccc2C)nc1` it is “inactive”; for `Nc1nc(Cl)cc(Nc2ccc(Oc3ccccc3)cc2)n1` it is 25.2%.
On the same count and under the same terms, the figure for `COc1ccc(-c2cc(-c3ccc(C)cc3O)[nH]n2)cc1` is 15.6%.
For the compound `Cc1ccc(-c2cc(-c3cccc(F)c3)n[nH]2)c(O)c1`, the concentration for a half-maximal effect (EC50) was 650 nM.
Turning to `Cc1ccnc(NC(=O)CSc2nc3ccccc3s2)c1`, the activation entry is “inactive”.
As to `Cc1ccc(-c2cc(-c3ccc(Cl)cc3)n[nH]2)c(O)c1`, the EC50 was 4000 nM.
On to `Cc1cc(Nc2ccc(F)cc2)nc(N)n1`, for which the activation result is “inactive”.
Same read-out and setting: the entry for `COc1ccc(Nc2cc(Cl)nc(N)n2)cc1` is “inactive”; for `O=C(CSc1nc2ccccc2s1)Nc1ccccn1` it is 18.9%.
On the same count and under the same terms, the entry for `Cc1cccc(NC(=O)c2cc(-c3ccc(C)cc3O)n[nH]2)c1` is “inactive”.
On the same count and under the same terms, the entry for `COc1ccc(O)c(-c2cc(-c3cccs3)[nH]n2)c1` is “inactive”; for `Cc1ccc(NC(=O)c2ccc(C(=O)Nc3ccc(C)cc3C)nc2)c(C)c1` it is “inactive”; for `COc1ccc(Cl)cc1NC(=O)c1ccc(C(=O)Nc2cc(Cl)ccc2OC)nc1` it is “inactive”.
As for `O=C(CSc1nc(-c2ccc(F)cc2)cs1)Nc1ccccn1`, the activation entry was “inactive”.
Still for that read-out and setting: as for `Cc1ccc(O)c(-c2cc(-c3ccccc3Cl)[nH]n2)c1`, the figure is 32%; as for `COc1ccc(NC(=O)c2ccc(C(=O)Nc3ccc(OC)cc3OC)nc2)c(OC)c1`, “inactive”.
On to `CN(Cc1cc(-c2cccs2)n[nH]1)Cc1coc2ccccc2c1=O`, for which the activation entry was “inactive”.
On the same count and under the same terms, the entry for `Cc1cc(Br)cc(C)c1Nc1ccnc(Nc2ccc(C#N)cc2)n1` is “inactive”; for `CCOC(=O)c1c(C)nn(-c2cc(Cl)ccc2Cl)c1C` it is “inactive”.
